Results reported in ChEMBL document CHEMBL1649446, “Comparative antipneumococcal activities of sulopenem and other drugs” (2009).
Values after ≈ are worked out from the molar mass of the structure shown.

What was measured:
Assay type in all cases: functional
Streptococcus pneumoniae [1] = assay: Antimicrobial activity against Streptococcus pneumoniae isolate 3681 by agar dilution method
Summary of the method: (§1)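 Agar dilution MIC on Mueller-Hinton agar with 5% sheep blood, inocula 10^4 CFU/spot; amoxicillin-clavulanate combined 1:2; S. pneumoniae ATCC 49619 quality control each run.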

Streptococcus pneumoniae [2] = assay: Antimicrobial activity against Streptococcus pneumoniae isolate 2874 by agar dilution method; summary of the method: as §1
Streptococcus pneumoniae [3] = assay: Antimicrobial activity against Streptococcus pneumoniae isolate 3412 by agar dilution method; summary of the method: as §1
Streptococcus pneumoniae [4] = assay: Antimicrobial activity against Streptococcus pneumoniae isolate 1146 by agar dilution method; summary of the method: as §1
Streptococcus pneumoniae [5] = assay: Antimicrobial activity against Streptococcus pneumoniae isolate 1397 by agar dilution method; summary of the method: as §1
Streptococcus pneumoniae [6] = assay: Antimicrobial activity against Streptococcus pneumoniae isolate 33 by agar dilution method; summary of the method: as §1
Streptococcus pneumoniae [7] = assay: Antimicrobial activity against penicillin-intermediate Streptococcus pneumoniae by agar dilution method
Streptococcus pneumoniae [8] = assay: Antimicrobial activity against Streptococcus pneumoniae isolate 3791 by agar dilution method; summary of the method: as §1
Streptococcus pneumoniae [9] = assay: Antimicrobial activity against Streptococcus pneumoniae isolate 1564 by agar dilution method
Streptococcus pneumoniae [10] = assay: Antimicrobial activity against Streptococcus pneumoniae isolate 3346 by agar dilution method
Streptococcus pneumoniae [11] = assay: Antimicrobial activity against Streptococcus pneumoniae 19A by agar dilution method; summary of the method: as §1
Streptococcus pneumoniae [12] = assay: Antimicrobial activity against Streptococcus pneumoniae 11 by time-kill analysis
Summary of the method: (§2)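 Time-kill in cation-adjusted Mueller-Hinton broth with 5% lysed horse blood; inocula 5 × 105 to 5 × 10^6 CFU/ml; drugs at MIC, 2× and 4× MIC; 35°C shaking water bath; viable counts at 0, 3, 6, 12, 24 h. Bactericidal = ≥3 log10 CFU/ml (99.9%) drop from original inoculum; 90%/99%/99.9% killing scored per strain.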

Streptococcus pneumoniae [13] = assay: Antimicrobial activity against Streptococcus pneumoniae 6 by time-kill analysis; summary of the method: as §2
Streptococcus pneumoniae [14] = assay: Antimicrobial activity against Streptococcus pneumoniae 12 by time-kill analysis; summary of the method: as §2
Streptococcus pneumoniae [15] = assay: Antimicrobial activity against Streptococcus pneumoniae 5 by time-kill analysis
Summary of the method: as §2, with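 “12 and” for “12,”, “if” for “=”, “reduction” for “drop”, “90% and 99%” for “90%/99%/99.9%”, “also scored.” for “scored per strain.”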

Streptococcus pneumoniae [16] = assay: Antimicrobial activity against Streptococcus pneumoniae 2 by time-kill analysis; summary of the method: as §2
Streptococcus pneumoniae [17] = assay: Antimicrobial activity against Streptococcus pneumoniae isolate 1384 by agar dilution method; summary of the method: as §1
Streptococcus pneumoniae [18] = assay: Antimicrobial activity against Streptococcus pneumoniae isolate 3260 by agar dilution method
Streptococcus pneumoniae [19] = assay: Antimicrobial activity against penicillin-resistant Streptococcus pneumoniae by agar dilution method; summary of the method: as §1
Streptococcus pneumoniae [20] = assay: Antimicrobial activity against Streptococcus pneumoniae 7 by time-kill analysis; summary of the method: as §2
Streptococcus pneumoniae [21] = assay: Antimicrobial activity against Streptococcus pneumoniae isolate 2686 by agar dilution method; summary of the method: as §1
Streptococcus pneumoniae [22] = assay: Antimicrobial activity against Streptococcus pneumoniae 3 by time-kill analysis; summary of the method: as §2
Streptococcus pneumoniae [23] = assay: Antimicrobial activity against Streptococcus pneumoniae isolate 3374 by agar dilution method; summary of the method: as §1
Streptococcus pneumoniae [24] = assay: Antimicrobial activity against Streptococcus pneumoniae isolate 3275 by agar dilution method; summary of the method: as §1
Streptococcus pneumoniae [25] = assay: Antimicrobial activity against Streptococcus pneumoniae 1 by time-kill analysis
Summary of the method: as §2, with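 “12 and” for “12,”, “if” for “=”, “reduction” for “drop”, “90% and 99%” for “90%/99%/99.9%”, “also scored.” for “scored per strain.”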

Streptococcus pneumoniae [26] = assay: Antimicrobial activity against Streptococcus pneumoniae isolate 4747 by agar dilution method; summary of the method: as §1
Streptococcus pneumoniae [27] = assay: Antimicrobial activity against Streptococcus pneumoniae isolate 1147 by agar dilution method; summary of the method: as §1
Streptococcus pneumoniae [28] = assay: Antimicrobial activity against Streptococcus pneumoniae isolate 1424 by agar dilution method; summary of the method: as §1
Streptococcus pneumoniae [29] = assay: Antimicrobial activity against Streptococcus pneumoniae isolate 3458 by agar dilution method
Streptococcus pneumoniae [30] = assay: Antimicrobial activity against Streptococcus pneumoniae isolate 3282 by agar dilution method
Streptococcus pneumoniae [31] = assay: Antimicrobial activity against Streptococcus pneumoniae isolate 2880 by agar dilution method; summary of the method: as §1
Streptococcus pneumoniae [32] = assay: Antimicrobial activity against Streptococcus pneumoniae isolate 37 by agar dilution method; summary of the method: as §1
Streptococcus pneumoniae [33] = assay: Antimicrobial activity against Streptococcus pneumoniae isolate 1055 by agar dilution method
Streptococcus pneumoniae [34] = assay: Antimicrobial activity against Streptococcus pneumoniae isolate 24 by agar dilution method
Streptococcus pneumoniae [35] = assay: Antimicrobial activity against penicillin-susceptible Streptococcus pneumoniae by agar dilution method
Streptococcus pneumoniae [36] = assay: Antimicrobial activity against Streptococcus pneumoniae 4 by time-kill analysis; summary of the method: as §2
Streptococcus pneumoniae [37] = assay: Antimicrobial activity against Streptococcus pneumoniae 10 by time-kill analysis; summary of the method: as §2
Streptococcus pneumoniae [38] = assay: Antimicrobial activity against Streptococcus pneumoniae isolate 2688 by agar dilution method; summary of the method: as §1
Streptococcus pneumoniae [39] = assay: Antimicrobial activity against Streptococcus pneumoniae isolate 2617 by agar dilution method; summary of the method: as §1
Streptococcus pneumoniae [40] = assay: Antimicrobial activity against Streptococcus pneumoniae isolate 3481 by agar dilution method; summary of the method: as §1
Streptococcus pneumoniae [41] = assay: Antimicrobial activity against Streptococcus pneumoniae isolate 1394 by agar dilution method
Streptococcus pneumoniae [42] = assay: Antimicrobial activity against Streptococcus pneumoniae isolate 3263 by agar dilution method
Streptococcus pneumoniae [43] = assay: Antimicrobial activity against Streptococcus pneumoniae 8 by time-kill analysis; summary of the method: as §2
Streptococcus pneumoniae [44] = assay: Antimicrobial activity against Streptococcus pneumoniae isolate 3455 by agar dilution method
Streptococcus pneumoniae [45] = assay: Antimicrobial activity against Streptococcus pneumoniae 9 by time-kill analysis
Summary of the method: as §2, with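 “12 and” for “12,”, “if” for “=”, “reduction” for “drop”, “90% and 99%” for “90%/99%/99.9%”, “also scored.” for “scored per strain.”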

Streptococcus pneumoniae [46] = assay: Antimicrobial activity against Streptococcus pneumoniae isolate 3587 by agar dilution method
Streptococcus pneumoniae [47] = assay: Antimicrobial activity against Streptococcus pneumoniae isolate 4755 by agar dilution method; summary of the method: as §1

C[C@@H](O)[C@H]1C(=O)N2C(C(=O)O)=C(SCCNC=N)C[C@H]12 [IMIPENEM ANHYDROUS]
MIC (Streptococcus pneumoniae [1]): 0.125 µg/mL (≈ 0.418 µM)
MIC (Streptococcus pneumoniae [2]): 0.25 µg/mL (≈ 0.835 µM)
MIC (Streptococcus pneumoniae [3]): 0.125 µg/mL (≈ 0.418 µM)
MIC (Streptococcus pneumoniae [4]): 0.5 µg/mL (≈ 1.67 µM)
MIC (Streptococcus pneumoniae [5]): 0.25 µg/mL (≈ 0.835 µM)
MIC (Streptococcus pneumoniae [6]): 0.5 µg/mL (≈ 1.67 µM)
MIC50 (Streptococcus pneumoniae [7]): 0.03 µg/mL (≈ 0.1 µM)
MIC90 (Streptococcus pneumoniae [7]): 0.125 µg/mL (≈ 0.418 µM)
MIC (Streptococcus pneumoniae [8]): 0.125 µg/mL (≈ 0.418 µM)
MIC (Streptococcus pneumoniae [9]): 0.125 µg/mL (≈ 0.418 µM)
MIC (Streptococcus pneumoniae [10]): 0.25 µg/mL (≈ 0.835 µM)
MIC50 (Streptococcus pneumoniae [11]): 0.5 µg/mL (≈ 1.67 µM)
MIC90 (Streptococcus pneumoniae [11]): 0.5 µg/mL (≈ 1.67 µM)
MIC (Streptococcus pneumoniae [12]): 0.25 µg/mL (≈ 0.835 µM)
MIC (Streptococcus pneumoniae [13]): 0.03 µg/mL (≈ 0.1 µM)
MIC (Streptococcus pneumoniae [14]): 0.25 µg/mL (≈ 0.835 µM)
MIC (Streptococcus pneumoniae [15]): 0.5 µg/mL (≈ 1.67 µM)
MIC (Streptococcus pneumoniae [16]): 0.004 µg/mL (≈ 0.0134 µM)
MIC (Streptococcus pneumoniae [17]): 0.125 µg/mL (≈ 0.418 µM)
MIC (Streptococcus pneumoniae [18]): 0.25 µg/mL (≈ 0.835 µM)
MIC50 (Streptococcus pneumoniae [19]): 0.25 µg/mL (≈ 0.835 µM)
MIC90 (Streptococcus pneumoniae [19]): 0.25 µg/mL (≈ 0.835 µM)
MIC (Streptococcus pneumoniae [20]): 0.5 µg/mL (≈ 1.67 µM)
MIC (Streptococcus pneumoniae [21]): 0.25 µg/mL (≈ 0.835 µM)
MIC (Streptococcus pneumoniae [22]): 0.06 µg/mL (≈ 0.2 µM)
MIC (Streptococcus pneumoniae [23]): 0.125 µg/mL (≈ 0.418 µM)
MIC (Streptococcus pneumoniae [24]): 0.03 µg/mL (≈ 0.1 µM)
MIC (Streptococcus pneumoniae [25]): 0.004 µg/mL (≈ 0.0134 µM)
MIC (Streptococcus pneumoniae [26]): 0.125 µg/mL (≈ 0.418 µM)
MIC (Streptococcus pneumoniae [27]): 0.5 µg/mL (≈ 1.67 µM)
MIC (Streptococcus pneumoniae [28]): 0.25 µg/mL (≈ 0.835 µM)
MIC (Streptococcus pneumoniae [29]): 0.5 µg/mL (≈ 1.67 µM)
MIC (Streptococcus pneumoniae [30]): 0.125 µg/mL (≈ 0.418 µM)
MIC (Streptococcus pneumoniae [31]): 0.25 µg/mL (≈ 0.835 µM)
MIC (Streptococcus pneumoniae [32]): 0.25 µg/mL (≈ 0.835 µM)
MIC (Streptococcus pneumoniae [33]): 0.25 µg/mL (≈ 0.835 µM)
MIC (Streptococcus pneumoniae [34]): 0.25 µg/mL (≈ 0.835 µM)
MIC50 (Streptococcus pneumoniae [35]): 0.008 µg/mL (≈ 0.0267 µM)
MIC90 (Streptococcus pneumoniae [35]): 0.008 µg/mL (≈ 0.0267 µM)
MIC (Streptococcus pneumoniae [36]): 0.25 µg/mL (≈ 0.835 µM)
MIC (Streptococcus pneumoniae [37]): 0.03 µg/mL (≈ 0.1 µM)
MIC (Streptococcus pneumoniae [38]): 0.25 µg/mL (≈ 0.835 µM)
MIC (Streptococcus pneumoniae [39]): 0.125 µg/mL (≈ 0.418 µM)
MIC (Streptococcus pneumoniae [40]): 0.125 µg/mL (≈ 0.418 µM)
MIC (Streptococcus pneumoniae [41]): 0.25 µg/mL (≈ 0.835 µM)
MIC (Streptococcus pneumoniae [42]): 0.06 µg/mL (≈ 0.2 µM)
MIC (Streptococcus pneumoniae [43]): 0.25 µg/mL (≈ 0.835 µM)
MIC (Streptococcus pneumoniae [44]): 0.5 µg/mL (≈ 1.67 µM)
MIC (Streptococcus pneumoniae [45]): 0.03 µg/mL (≈ 0.1 µM)
MIC (Streptococcus pneumoniae [46]): 0.125 µg/mL (≈ 0.418 µM)
MIC (Streptococcus pneumoniae [47]): 0.125 µg/mL (≈ 0.418 µM)
